The target of experiment [1] is T1, Steryl-sulfatase (Homo sapiens, UniProt P08842).
T1 sequence (P08842 whole entry): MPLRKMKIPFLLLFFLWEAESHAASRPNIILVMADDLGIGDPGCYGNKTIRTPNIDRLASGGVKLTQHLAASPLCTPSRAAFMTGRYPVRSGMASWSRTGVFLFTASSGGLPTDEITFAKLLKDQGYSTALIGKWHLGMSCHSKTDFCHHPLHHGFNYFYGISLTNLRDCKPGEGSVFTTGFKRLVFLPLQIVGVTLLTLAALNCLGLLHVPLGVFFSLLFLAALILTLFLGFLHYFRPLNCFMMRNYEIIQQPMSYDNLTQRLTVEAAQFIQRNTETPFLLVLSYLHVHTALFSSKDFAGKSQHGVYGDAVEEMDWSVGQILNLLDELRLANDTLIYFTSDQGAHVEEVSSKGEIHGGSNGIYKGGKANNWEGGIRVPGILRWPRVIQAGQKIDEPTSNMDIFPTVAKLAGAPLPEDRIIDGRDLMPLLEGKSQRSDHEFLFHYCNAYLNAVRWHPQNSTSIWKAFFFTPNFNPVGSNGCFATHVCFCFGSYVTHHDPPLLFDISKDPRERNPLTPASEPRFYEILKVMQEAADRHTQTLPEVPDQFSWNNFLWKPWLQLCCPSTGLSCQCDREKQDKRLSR
Nature of the experiment: Reversible inhibition of STS (unknown origin) using 4-MUS as substrate measured over 10 mins by fluorescence assay. Particulars: read-out: Ki(app). The method, boiled down: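 Purified STS at 10 nM final with 200 µM 4-MUS in 0.1 M Tris-HCl pH 7.0 (enzyme stock contained Triton X-100). Eleven inhibitor levels, 5 nM–5 µM, were added from DMSO/buffer. 4-Methylumbelliferone fluorescence (ex 360, em 460 nm) was followed for 10 min at 24 °C, in quadruplicate, with no-enzyme controls. Vi/V0 initial rates were fitted for IC50. K_i^app was the IC50-vs-[E]T intercept at 10–80 nM STS.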

For experiment [2], the target named is T1, Steryl-sulfatase. Nature of the experiment: Inhibition of STS (unknown origin) using 4-MUS as substrate measured over 10 mins by fluorescence assay. The method, boiled down:
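Purified STS (10 nM final) in 0.1 M Tris-HCl pH 7.0 containing Triton X-100, 4-MUS 200 µM final, and inhibitor at eleven concentrations (5 nM–5 µM). Ex 360/em 460 fluorescence read over 10 min at 24 °C, in quadruplicate, with no-enzyme controls. Vi/V0 from initial rates fit to a slope-factor equation. For tight binders, Ki app is the y-intercept of IC50 vs [E] (10–80 nM).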

The next experiment has as its system CCRF-CEM. In words: Cytotoxicity against human CCRF-CEM cells. The format is functional.
The next experiment concerns HL-60(TB). In words: Cytotoxicity against human HL-60(TB) cells. The format is functional.
The subject of another experiment is MOLT-4. In words: Cytotoxicity against human MOLT4 cells. The format is functional.
The subject of another experiment is RPMI-8226. In words: Cytotoxicity against human RPMI8226 cells. The format is functional.
For a further experiment, the system named is SR. In words: Cytotoxicity against human SR cells. The format is functional.
A further experiment relates to A549. In words: Cytotoxicity against human A549 cells. The format is functional.
A short description of experiment [3]: Cytotoxicity against human EKVX cells. The format is functional.
For another experiment, the system named is HOP-92. Nature of the experiment: Cytotoxicity against human HOP92 cells. The format is functional.
In the next experiment the test system is NCI-H226. In words: Cytotoxicity against human NCI-H226 cells. The format is functional.
A further experiment deals with NCI-H23. Nature of the experiment: Cytotoxicity against human NCI-H23 cells. The format is functional.
For the next experiment, the system named is NCI-H460. Nature of the experiment: Cytotoxicity against human NCI-H460 cells. The format is functional.
Another experiment concerns COLO 205. Nature of the experiment: Cytotoxicity against human COLO205 cells. The format is functional.
The subject of the next experiment is HCC 2998. Nature of the experiment: Cytotoxicity against human HCC2998 cells. The format is functional.
The test system of another experiment is HT-29. Nature of the experiment: Cytotoxicity against human HT-29 cells. The format is functional.
A further experiment deals with KM12. In words: Cytotoxicity against human KM12 cells. The format is functional.
A further experiment has as its system SW-620. In words: Cytotoxicity against human SW620 cells. The format is functional.
The test system of the next experiment is SF-268. Nature of the experiment: Cytotoxicity against human SF268 cells. The format is functional.
The subject of a further experiment is SF-295. In words: Cytotoxicity against human SF295 cells. The format is functional.
Another experiment concerns SF-539. In words: Cytotoxicity against human SF539 cells. The format is functional.
The test system of the next experiment is SNB-75. Nature of the experiment: Cytotoxicity against human SNB75 cells. The format is functional.
For another experiment, the system named is U-251. Nature of the experiment: Cytotoxicity against human U251 cells. The format is functional.
A further experiment concerns LOX IMVI. Nature of the experiment: Cytotoxicity against human LOXIMVI cells. The format is functional.
Another experiment has as its system M14. Nature of the experiment: Cytotoxicity against human M14 cells. The format is functional.
The test system of the next experiment is MDA-MB-435. In words: Cytotoxicity against human MDA-MB-435 cells. The format is functional.
Another experiment relates to SK-MEL-2. In words: Cytotoxicity against human SK-MEL-2 cells. The format is functional.
The next experiment concerns SK-MEL-5. In words: Cytotoxicity against human SK-MEL-5 cells. The format is functional.
Another experiment has as its system UACC-257. Nature of the experiment: Cytotoxicity against human UACC257 cells. The format is functional.
In a further experiment the test system is UACC-62. In words: Cytotoxicity against human UACC62 cells. The format is functional.
For another experiment, the system named is IGROV-1. Nature of the experiment: Cytotoxicity against human IGROV1 cells. The format is functional.
The subject of another experiment is OVCAR-3. Nature of the experiment: Cytotoxicity against human OVCAR3 cells. The format is functional.
For the next experiment, the system named is OVCAR-5. In words: Cytotoxicity against human OVCAR5 cells. The format is functional.
In the next experiment the test system is OVCAR-8. Nature of the experiment: Cytotoxicity against human OVCAR8 cells. The format is functional.
Experiment [4] in a line: Cytotoxicity against human NCI-ADR-RES cells. The format is functional.
For the next experiment, the system named is SK-OV-3. In words: Cytotoxicity against human SKOV3 cells. The format is functional.
For a further experiment, the system named is 786-0. In words: Cytotoxicity against human 786-0 cells. The format is functional.
The test system of a further experiment is A498. Nature of the experiment: Cytotoxicity against human A498 cells. The format is functional.
The next experiment concerns ACHN. Nature of the experiment: Cytotoxicity against human ACHN cells. The format is functional.
The subject of the next experiment is CAKI-1. In words: Cytotoxicity against human Caki1 cells. The format is functional.
The test system of the next experiment is RXF 393. In words: Cytotoxicity against human RXF393 cells. The format is functional.
For a further experiment, the system named is SN12C. In words: Cytotoxicity against human SN12C cells. The format is functional.
The next experiment deals with TK-10. In words: Cytotoxicity against human TK10 cells. The format is functional.
In another experiment the test system is PC-3. In words: Cytotoxicity against human PC3 cells. The format is functional.
For experiment [5], the system named is MCF7. Nature of the experiment: Cytotoxicity against human MCF7 cells. The format is functional.
In another experiment the test system is MDA-MB-231. Nature of the experiment: Cytotoxicity against human MDA-MB-231 cells. The format is functional.
The nature of experiment [6]: Cytotoxicity against human Hs578T cells. The format is functional. Particulars: Hs-578T.
The next experiment has as its system BT-549. Nature of the experiment: Cytotoxicity against human BT549 cells. The format is functional.
The test system of another experiment is T47D. In words: Cytotoxicity against human T47D cells. The format is functional.
The test system of a further experiment is MDA-MB-468. Nature of the experiment: Cytotoxicity against human MDA-MB-468 cells. The format is functional.
The subject of experiment [7] is MCF7. In words: Cytotoxicity against human MCF7 cells assessed as inhibition of cell growth at 10 uM after 96 hrs by Cell Titer 96 Aqueous One solution Cell proliferation assay relative to control. The format is functional. The note with it: MCF7, 96 h, read-out: GI.

Data on four compounds can be found in ChEMBL document CHEMBL3600382, “A-ring substituted 17β-arylsulfonamides of 17β-aminoestra-1,3,5(10)-trien-3-ol as highly potent reversible inhibitors of steroid sulfatase” (Bioorg Med Chem, 2015).

In general, pKi refers to the negative decadic logarithm of the Ki, by convention in mol/L. A word on the pIC50: it is the IC50 on a negative log10 scale, so that one unit is a factor of ten. Read a low pIC50 as a large IC50. What is called GI50 is the concentration at which growth is held to half of that of the control. Lower therefore signals more potent growth inhibition.

pIC50, pKi: −log10 of the molar value.

Take `C[C@]12CC[C@@H]3c4ccc(O)c([N+](=O)[O-])c4CC[C@H]3[C@@H]1CC[C@@H]2NS(=O)(=O)c1ccc(-c2ccccc2)cc1`: the pKi at Steryl-sulfatase [1] is 9.00.
At Steryl-sulfatase [2], `C[C@]12CC[C@@H]3c4ccc(O)c([N+](=O)[O-])c4CC[C@H]3[C@@H]1CC[C@@H]2NS(=O)(=O)c1cccc(Br)c1` gave a negative logarithm of the IC50 (pIC50) of 7.92. Also, the 50% growth inhibitory concentration (GI50) in the experiment with CCRF-CEM, in the experiment with HL-60(TB), with MOLT-4, in the experiment with RPMI-8226, in the experiment with SR and with A549 was 1000 nM in each case. Further, the GI50 (in [3]; in the experiment with HOP-92; in the experiment on NCI-H226; in the experiment with NCI-H23; in the experiment on NCI-H460; with COLO 205) was 1000 nM throughout. In addition, the GI50 with HCC 2998, in the experiment on HT-29, with KM12, in the experiment with SW-620, in the experiment on SF-268 and in the experiment on SF-295 was 1000 nM throughout. The GI50 in the experiment with SF-539, in the experiment with SNB-75, with U-251, in the experiment on LOX IMVI, in the experiment on M14 and with MDA-MB-435 was 1000 nM in each case. The concentration for 50% growth inhibition (GI50) with SK-MEL-2, in the experiment with SK-MEL-5, in the experiment with UACC-257, with UACC-62, with IGROV-1 and in the experiment with OVCAR-3 was 1000 nM throughout. In addition, the GI50 (with OVCAR-5; in the experiment on OVCAR-8; in experiment [4]; with SK-OV-3; in the experiment on 786-0; with A498) was 1000 nM each time. Also, the GI50 with ACHN, with CAKI-1, with RXF 393, with SN12C, in the experiment with TK-10 and in the experiment on PC-3 was 1000 nM in each case. The concentration for 50% growth inhibition (GI50) with MCF7 [5] was 1900 nM; in the experiment with MDA-MB-231, 1500 nM; in [6] it was 2100 nM; in the experiment with BT-549 it was 1600 nM; with T47D, 2500 nM; with MDA-MB-468, 2200 nM.
As to `C[C@]12CC[C@@H]3c4ccc(O)c(F)c4CC[C@H]3[C@@H]1CC[C@@H]2NS(=O)(=O)c1cccc(C(F)(F)F)c1`, the negative logarithm of the Ki (pKi) on Steryl-sulfatase [1] was 8.60.
With `C[C@]12CC[C@@H]3c4ccc(O)cc4CC[C@H]3[C@@H]1CC[C@@]2(O)Cc1ccccc1`, in the experiment on MCF7 [7], the inhibition of growth at 10 µM came out at 51%.
